EphB4 ephrin blk: blocks human EphB4 binding to ephrin-B2; 97,000 tested, 0.15% active; EphB4 LBD / TNYL-RAW-Alexa532 peptide, fluorescence polarization; inhibition, % at 7 µM; P54760;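 active = inhibition above the screen-wide mean inhibition plus 3 SD, cut at about 15% in these data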;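 note: 0% = DMSO wells and 100% = excess unlabeled TNYL-RAW peptide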
FAK inh: FAK (human) kinase inhibition; Q05397; biochemical FAK kinase activity assay; inhibition, %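 (tested at 7 µM)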; 97,000 tested, 0.84% active; in the data active = inhibition above about 19%;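 note: 0% = DMSO and 100% = reference compound high control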
Plk1 PBD FP: Plk1 (human) PBD binding inhibition | P53350 | Plk1 PBD phosphopeptide binding, fluorescence polarization | inhibition, %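 (tested at about 20 µM)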 | 97,000 tested, 0.13% active | AID 693; in the data active = inhibition above about 34%, passing the limit was not always enough
Cav32 inh: blocks human Cav3.2 T-type calcium channel; Cav3.2-expressing cells, Fluo-4 calcium fluorescence FDSS; stronger effect = lower value; O95180; 100,000 tested, 4% active; B-score at 10 µM; AID 449739;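 active = single-dose well whose peak fluorescence ratio is a statistical outlier from its plate by either plate-standardised score or position-corrected B-score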
HIV Rev-RRE inh: inhibitors of HIV-1 Rev-RRE RNA interaction. AID 704. Rev peptide-RRE RNA binding, FRET. P05866. 97,000 tested, 0.79% active. inhibition, % at 8 µM;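 active = inhibition above the screen-wide mean plus 3 SD, cut at about 35% in these data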;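 note: 0% = median DMSO wells and 100% = median Neomycin B control wells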
Target sequence (P05866 whole entry, looked up): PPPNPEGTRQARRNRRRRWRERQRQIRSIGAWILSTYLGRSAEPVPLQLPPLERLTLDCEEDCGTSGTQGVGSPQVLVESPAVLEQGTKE
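Probe or stimulus: fluorescein-Rev peptide as binding partner; assay system: Cy5-tagged RRE RNA duplex with fluorescein-tagged Rev peptide; timing: 5 min compound–RNA preincubation, then 15 min with peptide, 25 °C; medium: HEPES pH 7.5 buffer with KCl, MgCl2, NaCl and EDTA; signal: fluorescein-to-Cy5 FRET, 480 nm excitation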
PLK1 kinase inh: PLK1 (human) kinase inhibition | P53350 | recombinant PLK1 kinase, TR-FRET peptide phosphorylation | inhibition, % at 10 µM | 97,000 tested, 0.53% active | AID 619;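 active = inhibition of 50% or more in the single-concentration screen; inactive = inhibition below 50%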;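 note: 0% = DMSO max control and 100% = H-89 dihydrochloride min control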
PLK1 confirm: confirmation of human PLK1 kinase inhibitors; 210 tested, 20% active; inhibition, % at 10 µM; recombinant PLK1 kinase, TR-FRET peptide phosphorylation; shares compounds with PLK1 kinase inh;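 active = inhibition at or above 50% in each of two repeat confirmation tests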;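 note: 0% = DMSO max control and 100% = H-89 kinase-blocked min control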
Plk1 interf: Plk1 assay compound interference counter-screen hit | 210 tested, under 10 active | AID 756 | Plk1 TR-FRET assay interference, compound added post-reaction | inhibition (interference), % at 10 µM | shares compounds with PLK1 kinase inh;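 active = both duplicate runs show 50% or greater inhibition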;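 note: 0% = DMSO max control and 100% = H-89 min control inhibited reaction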
Active calls of the source: *; nt = not tested or not shown. In the library only some 5.3% were active in any assay of this set; here they are far more common.

SMILES	EphB4 ephrin blk	FAK inh	Plk1 PBD FP	Cav32 inh	HIV Rev-RRE inh	PLK1 kinase inh	PLK1 confirm	Plk1 interf
CC1Cc2ccccc2N1C(=O)c1cnc2n(c1=O)CCS2 (centres undefined)	4	-2	8	-0.017	9	70*	-9	-53
O=C(ON=C1CCN(S(=O)(=O)c2ccccc2)CC1)c1ccc(F)cc1	-7	0	-24	-0.34	3	-7	nt	nt
Cc1ccc(/C=c2\sc3nc(-c4ccccc4Br)nn3c2=O)o1	-11	15	-5	nt	2	-2	nt	nt
Cc1cccc(N=Nc2c(N)n[nH]c2-c2ccc(Cl)cc2)c1	2	-7	-3	1.2	10	71*	59*	-49
Cc1ccc(CSCC(=O)N2CCN(c3ccc(F)cc3)CC2)cc1	3	-1	2	-2.4	8	109*	-8	-57
CCCC(C(=O)NCc1ccccc1)N(C(=O)Cn1nnc(-c2cccs2)n1)c1ccc2c(c1)OCCO2 (centres undefined)	2	1	3	0.72	3	-9	nt	nt
Cc1ccc(S(=O)(=O)CC(C)N2CCN(C3CCCCC3)CC2)cc1 (centres undefined)	-1	-3	-9	1.4	3	-12	nt	nt
COC(=O)C1C2C=CC3(CN(c4cccc(Cl)c4)C(=O)C13)O2 (centres undefined)	5	-4	-34	-0.27	13	74*	-2	-50
COc1ccc(-c2cc(C(=O)NCCN3CCOCC3)c3ccccc3n2)cc1	5	-3	-21	1.4	5	8	nt	nt
CC(C)=CC(O)C/C(C)=C/COc1ccc2ccc(=O)oc2c1 (centres undefined)	nt	nt	nt	-0.9	nt	nt	nt	nt
CCn1c(COc2ccc(Cl)cc2)nnc1SCc1nc2ccccc2[nH]1	-1	3	-4	-1.9	11	-4	nt	nt
CC1CCCCN1S(=O)(=O)c1ccc(C(=O)Nc2sccc2C(N)=O)cc1 (centres undefined)	-1	4	-5	-0.082	8	-12	nt	nt
CCc1cc(=O)oc2cc(OCC(=O)N(CC)CC)c(Cl)cc12	1	-2	-5	0.59	3	72*	-1	-57
Cc1nc2c([nH]1)C1(CCN(Cc3ccccc3)CC1)C(C#N)=C(N)O2	-2	3	1	0.054	28	70*	72*	-56
O=C(c1ccco1)N1CCN(c2ncccn2)CC1	-1	2	-9	0.42	8	76*	-15	-49
COc1cc(-c2nnc(SCc3cc(=O)oc4cc(O)c(O)cc34)o2)cc(OC)c1OC	-3	5	2	0.65	-20	77*	26	1
O=C(COc1ccccc1C(=O)N/N=C\c1ccc(O)c(O)c1)N/N=C/c1ccc(O)c(O)c1	-1	2	5	nt	1	86*	72*	69*
Cc1ccc(N(C)C(=O)N2CCN(S(=O)(=O)c3ccc(C)cc3)CC2)cc1	1	3	2	-1.6	5	72*	3	-50
CCC1SC2=NC(C)=C(C(=O)OCC(C)C)C(/C=C/c3ccccc3OC)N2C1=O (centres undefined)	3	1	-5	-2.3	2	-15	nt	nt
NNc1ncnc2c1cnn2-c1ccccc1	4	3	13	2.5	7	75*	68*	-60
CS(=O)(=O)N(CC(=O)N1CCN(c2ccccc2F)CC1)c1cc(C(F)(F)F)ccc1Cl	9	-1	3	-2.3	17	-9	nt	nt
COC(=O)c1ccccc1NC(=O)CSc1nc(N)cc(N)n1	-1	-12	42	1.1	4	71*	-5	-44
c1ccc(CN2CCN(C3=Nc4cccc5cccc3c45)CC2)cc1	1	1	-33	-0.22	32	-5	nt	nt
CC1CCN(CC(O)COc2ccc(F)cc2)CC1 (centres undefined)	6	1	0	0.66	4	75*	-8	-58
Cc1c(NC(=O)C(C)N2C(=O)C3C4C=CC(C4)C3C2=O)c(=O)n(-c2ccccc2)n1C (centres undefined)	-6	1	-20	-0.72	8	71*	-6	-47
Cn1c(=O)c2c(SCc3cccnc3)nc(CC(C)(C)C)nc2n(C)c1=O	-2	8	-8	-1.2	3	73*	0	-53
COCCn1c(SCc2cccnc2)nnc1-c1c[nH]c2ccccc12	0	-1	-21	-0.019	1	75*	-9	-47
CCOC(=O)C1CCN(C(=O)CSCc2nc(-c3ccc(OCC)cc3)oc2C)CC1	nt	nt	nt	-2.5	nt	nt	nt	nt
